# ChEMBL document CHEMBL4364306, “Structure-activity relationships of thiazole and benzothiazole derivatives as selective cannabinoid CB2 agonists with in vivo anti-inflammatory properties” (Eur J Med Chem, 2019)
# pEC50: −log10 of the molar value. Calls of active or inactive are those of the source. No cut-off for these calls is given here.
# Columns and labels:
# Mus musculus [1] = assay: Anti-colitis activity in Swiss albino mouse model of DSS-induced acute colitis assessed as reduction in DSS-induced ulceration in distal part of colon at 10 mg/kg, ip administrated for 7 days by H and E staining based light microscopic method; format: functional, organism-based
# Method in brief: (§1)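 DSS colitis (3% DSS, 7 days) in male Swiss albino mice with daily ip 10 mg/kg in 4% DMSO/2% tween/saline. Distal colon fixed in 10% formol saline 24 h, paraffin-embedded, 4 µm sections, H&E, light microscopy scored for epithelial ulceration/desquamation, mucosal and submucosal infiltration, submucosal oedema, haemorrhage, lymphoid hyperplasia.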
# Cannabinoid receptor 1 [2] = biological target: T1, Cannabinoid receptor 1 (Homo sapiens, UniProt P21554); assay: Agonist activity at N-terminal Flag epitope tagged CB1 (unknown origin) expressed in HTLA cells assessed as increase of beta-arrestin recruitment by Tango assay; format: cell-based
# Method in brief: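 HTLA cells transfected overnight with GPCR Tango constructs, plated at 15,000 cells/well in DMEM with 1% dFBS and allowed to recover at least 6 h. Compounds in Tango buffer (20 mM HEPES, 1x HBSS, pH 7.40) added overnight, full concentration-response up to 30 µM against CP-55,940 as reference agonist. BrightGlo reagent added for 20 min at room temperature in the dark, then luminescence read.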
# Cannabinoid receptor 1 [3] = biological target: T1, Cannabinoid receptor 1; assay: Antagonist activity at N-terminal Flag epitope tagged CB1 (unknown origin) expressed in HTLA cells assessed as decrease in CP55940-induced beta-arrestin recruitment pretreated with non-selective cannabinoid receptor agonist CP55940 for 30 mins and measured after 20 mins by Tango assay; format: cell-based
# Mus musculus [4] = assay: Anti-colitis activity in Swiss albino mouse model of DSS-induced acute colitis assessed as reduction in DSS-induced lymphoid hyperplasia in the sub-musoca in colon at 10 mg/kg, ip administrated for 7 days by H and E staining based light microscopic method; format: functional, organism-based; method in brief: as §1
# Cannabinoid receptor 2 [5] = biological target: T2, Cannabinoid receptor 2 (Homo sapiens, UniProt P34972); assay: Antagonist activity at N-terminal Flag epitope tagged CB2 (unknown origin) expressed in HTLA cells assessed as decrease in CP55940-induced beta-arrestin recruitment pretreated with non-selective cannabinoid receptor agonist CP55940 for 30 mins and measured after 20 mins by Tango assay; format: cell-based
# Mus musculus [6] = assay: Anti-colitis activity in Swiss albino mouse model of DSS-induced acute colitis assessed as disease activity index at 10 mg/kg, ip administrated for 7 days (reference value: 7.143 +/- 1.29); format: functional
# Mus musculus [7] = assay: Anti-inflammatory activity in Swiss albino mouse model of DSS-induced acute colitis as IL1beta level in colon tissue at 10 mg/kg, ip administrated for 7 days by ELISA (reference value: 140.9 +/- 8.551 pg/mg); format: functional
# Mus musculus [8] = assay: Anti-inflammatory activity in Swiss albino mouse model of DSS-induced acute colitis as TNFalpha level in colon tissue at 10 mg/kg, ip administrated for 7 days by ELISA (reference value: 102.4 +/- 5.043 pg/mg); format: functional
# Mus musculus [9] = assay: Anti-colitis activity in Swiss albino mouse model of DSS-induced acute colitis assessed as reduction in DSS-induced oedema in colon at 10 mg/kg, ip administrated for 7 days by H and E staining based light microscopic method; format: functional, organism-based; method in brief: as §1
# Homo sapiens = species on record: Homo sapiens; assay: Selectivity index, ratio of Ki for recombinant human CB1R expressed in HEK293 cell membranes to Ki for recombinant human CB2R expressed in HEK293 cell membranes; format: cell-based
# Mus musculus [10] = assay: Anti-colitis activity in Swiss albino mouse model of DSS-induced acute colitis assessed as reduction in DSS-induced haemorrhage in colon at 10 mg/kg, ip administrated for 7 days by H and E staining based light microscopic method; format: functional, organism-based; method in brief: as §1
# Cannabinoid receptor 1 [11] = biological target: T1, Cannabinoid receptor 1; assay: Displacement of [3H]CP55940 from recombinant human CB1R expressed in HEK293 cell membranes at 10 uM incubated for 90 mins relative to control
# Mus musculus [12] = assay: Anti-colitis activity in Swiss albino mouse model of DSS-induced acute colitis assessed as colon length at 10 mg/kg, ip administrated for 7 days (reference value: 7.314 +/- 0.1143 cm); format: functional
# Cannabinoid receptor 2 [13] = biological target: T2, Cannabinoid receptor 2; assay: Agonist activity at recombinant human CB2R expressed in CHOK1 cells assessed as inhibition of NKH477-stimulated intracellular cAMP levels after 30 mins by chemiluminescent detection based cAMP Hunter assay; format: functional, cell-based
# Method in brief: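 CHO-K1 cells overexpressing human CB2R, plated 30,000 cells/well, overnight 37 °C, 5% CO2. Compound dose-responses incubated 30 min at 37 °C with NKH-477 (25 µM) to stimulate adenylate cyclase. Enzyme fragment complementation chemiluminescence read. Normalised to NKH-477 alone as 100%; mean ± SEM of three independent experiments in triplicate.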
# Cannabinoid receptor 2 [14] = biological target: T2, Cannabinoid receptor 2; assay: Agonist activity at N-terminal Flag epitope tagged CB2 (unknown origin) expressed in HTLA cells assessed as increase of beta-arrestin recruitment by Tango assay; format: cell-based
# Method in brief: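 β-arrestin Tango assay: HTLA cells transfected overnight with GPCR tango constructs, plated at 15,000 cells/well in DMEM with 1% dFBS, recovered ≥6 h. Drugs in Tango buffer (20 mM HEPES, 1x HBSS, pH 7.40) added overnight, full concentration-response (maximum 30 µM). BrightGlo reagent, 20 min room temperature in dark, luminescence read.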
# Mus musculus [15] = assay: Anti-colitis activity in Swiss albino mouse model of DSS-induced acute colitis assessed as reduction in DSS-induced inflammatory cells infiltration in the submucosa in colon at 10 mg/kg, ip administrated for 7 days by H and E staining based light microscopic method; format: functional, organism-based; method in brief: as §1
# Mus musculus [16] = assay: Anti-colitis activity in Swiss albino mouse model of DSS-induced acute colitis assessed as reduction in DSS-induced desquamation in lining of mucosal epithelium in colon tissue at 10 mg/kg, ip administrated for 7 days by H and E staining based light microscopic method; format: functional, organism-based; method in brief: as §1
# Cannabinoid receptor 2 [17] = biological target: T2, Cannabinoid receptor 2; assay: Displacement of [3H]CP55940 from recombinant human CB2R expressed in HEK293 cell membranes at 10 uM incubated for 90 mins relative to control
# T2 sequence (P34972 whole entry): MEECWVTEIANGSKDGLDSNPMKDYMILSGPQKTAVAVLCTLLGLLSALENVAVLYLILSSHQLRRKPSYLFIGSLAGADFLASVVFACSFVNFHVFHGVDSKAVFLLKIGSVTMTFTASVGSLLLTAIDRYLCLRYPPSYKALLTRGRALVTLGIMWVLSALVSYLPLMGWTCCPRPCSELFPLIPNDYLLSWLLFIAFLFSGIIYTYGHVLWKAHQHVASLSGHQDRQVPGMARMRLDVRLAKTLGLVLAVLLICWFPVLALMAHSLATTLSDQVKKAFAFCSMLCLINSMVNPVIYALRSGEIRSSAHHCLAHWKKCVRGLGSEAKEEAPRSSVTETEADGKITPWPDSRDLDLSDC
# T1 sequence (P21554 whole entry): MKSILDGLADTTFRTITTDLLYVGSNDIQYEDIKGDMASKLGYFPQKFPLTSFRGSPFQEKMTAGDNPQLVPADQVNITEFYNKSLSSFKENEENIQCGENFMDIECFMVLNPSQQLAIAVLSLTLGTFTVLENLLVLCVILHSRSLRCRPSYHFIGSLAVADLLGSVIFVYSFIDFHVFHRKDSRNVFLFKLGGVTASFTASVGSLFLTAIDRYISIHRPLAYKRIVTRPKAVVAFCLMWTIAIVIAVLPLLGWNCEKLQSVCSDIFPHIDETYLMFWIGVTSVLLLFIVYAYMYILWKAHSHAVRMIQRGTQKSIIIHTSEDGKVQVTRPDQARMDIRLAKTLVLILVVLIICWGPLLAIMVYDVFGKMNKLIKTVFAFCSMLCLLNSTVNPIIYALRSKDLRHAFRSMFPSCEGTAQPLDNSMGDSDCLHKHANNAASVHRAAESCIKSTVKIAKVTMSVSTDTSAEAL
smiles,measurement,setting,value
CCCCCn1/c(=N/C(=O)c2cccc(C(F)(F)F)c2)sc2ccccc21,Activity,Mus musculus [1],Active
same,pEC50,Cannabinoid receptor 1 [2],< 4.52
same,pEC50,Cannabinoid receptor 1 [3],< 4.52
same,Activity,Mus musculus [4],Active
same,pEC50,Cannabinoid receptor 2 [5],< 4.52
same,Activity_index,Mus musculus [6],3.286
same,Activity,Mus musculus [7],102.4 pg/mg
same,Activity,Mus musculus [8],58.71 pg/mg
same,Activity,Mus musculus [9],Active
same,Ratio Ki,Homo sapiens,429
same,Activity,Mus musculus [10],Active
same,Activity,Cannabinoid receptor 1 [11],Active
same,Activity,Mus musculus [12],6.729 cm
same,pEC50,Cannabinoid receptor 2 [13],6.51
same,pEC50,Cannabinoid receptor 2 [14],6.89
same,Activity,Mus musculus [15],inactive
same,Activity,Mus musculus [16],Active
same,Activity,Cannabinoid receptor 2 [17],Active
